Calls of active or inactive are those of the source. The rule behind the calls is not given here.
Legend:
[1] = Induction of BMP2 expression in mouse calcarial MC3T3-E1 cells stably transfected with mouse BMP2 promotor-luciferase assessed as upregulation rate at 4 uM; type: functional, cell-based
Method in brief: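 Reporter assay in murine calvarial MC3T3-E1 cells stably carrying the mouse BMP-2 promoter fused to firefly luciferase (pGL4BMP-2). Cells grown in DMEM with 10% heat-inactivated FBS at 37 °C and 5% CO2. Test compounds at 4.0 μM; lovastatin at 0.4 μM as positive control; 0.1% DMSO as negative control. Up-regulation rate = (RLU of test − RLU of negative control)/RLU of negative control × 100.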

[2] = system: Mus musculus; assay: Induction of bone mineral density in SAMP6 mouse assessed as spine BMD at 30 mg/kg/day, po measured after 3 months; type: functional
Method in brief: (§1)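 SAMP6 mice, 5 months old, n = 5 per group, given compound in 0.5% methylcellulose by gavage daily. Dual-energy X-ray absorptiometry under pentobarbital anaesthesia (50 mg/kg ip), animals prone, at 0, 4, 8 and 12 weeks of treatment. Regions of interest were whole body, spine and left hind leg.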

[3] = system: Mus musculus; assay: Induction of BMP2 expression in SAMP6 mouse osteoblast at 30 mg/kg/day, po after 3 months by immunohistochemical analysis; type: functional, organism-based
Method in brief: (§2)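 SAMP6 mice, 5 months old, male and female, n = 5 per group (3 male, 2 female). Dosed by gavage with compound suspended in 0.5% methylcellulose daily for 3 months; the vehicle group received methylcellulose only. Proximal third of the left femur fixed in 4% neutral paraformaldehyde for 24 h, decalcified in 10% EDTA at 4 °C for 4 weeks, then frozen-sectioned at 5 μm. Stained with rabbit polyclonal anti-BMP-2 and an alkaline phosphatase secondary. BMP-2-positive area was taken as a percentage of bone tissue area, averaged over five fields below the epiphyseal plate.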

[4] = system: Mus musculus; assay: Toxicity in SAMP6 mouse assessed as increase in body weight at 30 mg/kg/day, po after 3 months; type: organism-based; set-up: route oral; settings: in vivo
Method in brief: (§3)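 SAMP6 mice, n = 5 per group, dosed orally at 30 mg/kg/day in 0.5% methylcellulose for 3 months. Heart, liver, spleen, lung and kidney harvested, weighed and examined histologically. Organ/body weight indexes, body weight, and 24 h water and food intake (g/g body weight) compared with vehicle controls.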

[5] = system: Mus musculus; assay: Induction of bone mineral density in SAMP6 mouse assessed as whole body BMD at 10 mg/kg/day, po measured after 1 month; type: functional, organism-based; settings: 30 mg/kg, in the assay text read “30 mg/kg/day” for “10 mg/kg/day”; method in brief: as §1
[6] = system: Mus musculus; assay: Toxicity in SAMP6 mouse assessed as change in 24 hrs food consumption at 30 mg/kg/day, po after 3 months; type: organism-based; set-up: route oral; settings: in vivo; method in brief: as §3
[7] = system: Mus musculus; assay: Induction of bone formation in SAMP6 mouse right femora assessed as trabecular resorption surface percentage at 30 mg/kg/day, po measured after 3 months by bone histomorphometry; type: functional, Trabecula
Method in brief: (§4)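 SAMP6 mice, 5 months old, n = 5 per group (3 male, 2 female), randomized by initial BMD. Given compound in 0.5% methylcellulose by gavage daily for 3 months. Proximal third of the right femur fixed in 4% paraformaldehyde, cut as undecalcified sections, and scored by image analysis for histomorphometry.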

[8] = system: Mus musculus; assay: Toxicity in SAMP6 mouse assessed as change in 24 hrs water consumption at 30 mg/kg/day, po after 3 months; type: organism-based; set-up: route oral; settings: in vivo; method in brief: as §3
[9] = system: Mus musculus; assay: Induction of bone mineral density in SAMP6 mouse assessed as whole body BMD at 30 mg/kg/day, po measured after 2 months
[10] = system: Mus musculus; assay: Toxicity in SAMP6 mouse assessed as pathological changes in liver at 30 mg/kg/day, po after 3 months by histomorphology; type: organism-based; set-up: route oral; settings: in vivo; method in brief: as §3
[11] = system: Mus musculus; assay: Toxicity in SAMP6 mouse assessed as pathological changes in kidney at 30 mg/kg/day, po after 3 months by histomorphology; type: organism-based; set-up: route oral; settings: in vivo; method in brief: as §3
[12] = system: Mus musculus; assay: Induction of BMP2 expression in SAMP6 mouse cartilage cells at 30 mg/kg/day, po after 3 months by immunohistochemical analysis; type: functional, organism-based; method in brief: as §2
[13] = system: Mus musculus; assay: Induction of bone mineral density in SAMP6 mouse assessed as left hind leg BMD at 30 mg/kg/day, po measured after 3 months; type: functional; method in brief: as §1
[14] = system: Mus musculus; assay: Toxicity in SAMP6 mouse assessed as pathological changes in heart at 30 mg/kg/day, po after 3 months by histomorphology; type: organism-based; set-up: route oral; settings: in vivo; method in brief: as §3
[15] = system: Mus musculus; assay: Induction of BMP2 expression in SAMP6 mouse bone marrow stroma at 30 mg/kg/day, po after 3 months by immunohistochemical analysis; type: functional, organism-based; method in brief: as §2
[16] = system: Mus musculus; assay: Induction of bone formation in SAMP6 mouse right femora assessed as average osteoid width at 30 mg/kg/day, po measured after 3 months by bone histomorphometry; type: functional; method in brief: as §4
[17] = system: Mus musculus; assay: Toxicity in SAMP6 mouse assessed as pathological changes in lung at 30 mg/kg/day, po after 3 months by histomorphology; type: organism-based; set-up: route oral; settings: in vivo; method in brief: as §3
[18] = Toxicity in po dosed Kunming mouse assessed as mortality treated for 3 days measured after 17 days; type: organism-based; settings: in vivo
Method in brief: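 Male and female Kunming mice (18-21 g), six per group (three males, three females), were dosed orally at 500 or 700 (mg/kg)/day for 3 days. They were closely watched for deaths over the 3 dosing days and the following 14 days (17 days in total).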

[19] = system: Mus musculus; assay: Induction of bone mineral density in SAMP6 mouse assessed as whole body BMD at 30 mg/kg/day, po measured after 3 months; type: functional; method in brief: as §1
[20] = system: Mus musculus; assay: Induction of BMP2 expression in SAMP6 mouse osteoblast at 10 mg/kg/day, po after 3 months by immunohistochemical analysis; type: functional, organism-based; method in brief: as §2
[21] = system: Mus musculus; assay: Induction of bone formation in SAMP6 mouse right femora assessed as trabecular bone volume percentage at 30 mg/kg/day, po measured after 3 months by bone histomorphometry; type: functional, Trabecula; method in brief: as §4
[22] = system: Mus musculus; assay: Toxicity in SAMP6 mouse assessed as pathological changes in spleen at 30 mg/kg/day, po after 3 months by histomorphology; type: organism-based; set-up: route oral; settings: in vivo; method in brief: as §3
[23] = system: Mus musculus; assay: Induction of bone formation in SAMP6 mouse right femora assessed as trabecular formation surface percentage at 30 mg/kg/day, po measured after 3 months by bone histomorphometry; type: functional, Trabecula; method in brief: as §4
[24] = system: Mus musculus; assay: Induction of bone mineral density in SAMP6 mouse assessed as spine BMD at 30 mg/kg/day, po measured last 2 months; type: functional, organism-based; method in brief: as §1
[25] = system: Mus musculus; assay: Induction of bone mineral density in SAMP6 mouse assessed as whole body BMD at 10 mg/kg/day, po measured after 2 months; type: functional, organism-based; settings: 30 mg/kg, in the assay text read “30 mg/kg/day” for “10 mg/kg/day”; method in brief: as §1
[26] = system: Mus musculus; assay: Induction of bone mineral density in SAMP6 mouse assessed as whole body BMD at 30 mg/kg/day, po measured after 2 months; type: functional, organism-based; method in brief: as §1

## CCOC(=O)c1ccc2sc(C(=O)/C=C/c3ccccc3Cl)cc2c1
[1]
  Activity: 24%

## COc1ccc(/C=C/C(=O)c2cc3ccccc3s2)cc1
[2]
  Activity: 0.089 g/cm2
[3]
  Activity: Active
[4]
  Activity: Non-toxic
[5]
  Activity: Active
[6]
  Activity: Non-toxic
[7]
  Activity: 6.29%
[8]
  Activity: Non-toxic
[1]
  Activity: 27.3%
[9]
  Activity: Active
[10]
  Activity: Non-toxic
[11]
  Activity: Non-toxic
[12]
  Activity: inactive
[13]
  Activity: 0.05 g/cm2
[14]
  Activity: Non-toxic
[15]
  Activity: Active
[16]
  Activity: 5.5 µm
[17]
  Activity: Non-toxic
[18]
  LD50 at 408 h: > 500 mg/kg
[19]
  Activity: 0.07 g/cm2
[20]
  Activity: Active
[21]
  Activity: 8.94%
[22]
  Activity: Non-toxic
[23]
  Activity: 6.54%

## O=C(/C=C/c1ccccc1)c1cc2ccccc2o1
[1]
  Activity: 24.4%

## CCOC(=O)c1ccc2sc(C(=O)/C=C/c3ccc(OC)c(OC)c3OC)cc2c1
[1]
  Activity: -21.5%

## C[S+]([O-])CC(=O)c1cc2c(Cl)cccc2s1 (stereo not drawn)
[1]
  Activity: 18.5%

## CS(=O)(=O)CC(=O)c1cc2ccccc2s1
[1]
  Activity: 5.1%

## CCOC(=O)c1cc2cccc(OC)c2o1
[1]
  Activity: 12.4%

## CCOC(=O)c1ccc2sc(C(=O)/C=C/c3ccccc3)cc2c1
[1]
  Activity: 12.6%

## COc1cc2cc(C(C)=O)sc2cc1OC
[1]
  Activity: 37.1%

## CCOC(=O)c1cc2cccc(F)c2o1
[1]
  Activity: -18.1%

## CC(=O)c1cc2ccccc2o1
[1]
  Activity: 33.5%

## O=C(/C=C/c1ccccc1Cl)c1cc2ccccc2s1
[1]
  Activity: 2%

## C[S+]([O-])CC(=O)c1cc2ccccc2o1 (stereo not drawn)
[1]
  Activity: 3.9%

## CCOC(=O)c1cc2ccccc2s1
[1]
  Activity: 8.2%

## CCOC(=O)c1cc2cc3c(cc2s1)OCO3
[2]
  Activity: 0.091 g/cm2
[3]
  Activity: Active
[4]
  Activity: Non-toxic
[5]
  Activity: Active
[6]
  Activity: Non-toxic
[7]
  Activity: 6.45%
[8]
  Activity: Non-toxic
[1]
  Activity: 64.2%
[10]
  Activity: Non-toxic
[24]
  Activity: Active
[25]
  Activity: Active
[11]
  Activity: Non-toxic
[12]
  Activity: inactive
[13]
  Activity: 0.053 g/cm2
[14]
  Activity: Non-toxic
[15]
  Activity: Active
[16]
  Activity: 5.76 µm
[17]
  Activity: Non-toxic
[18]
  LD50 at 408 h: > 500 mg/kg
[19]
  Activity: 0.072 g/cm2
[20]
  Activity: Active
[21]
  Activity: 7.1%
[22]
  Activity: Non-toxic
[23]
  Activity: 5.55%
[26]
  Activity: Active

## O=C(/C=C/c1ccccc1Cl)c1cc2ccccc2o1
[1]
  Activity: 1.8%

## CCOC(=O)c1cc2c(Cl)cccc2s1
[1]
  Activity: -0.6%

## CCOC(=O)c1ccc2sc(C(=O)/C=C/c3ccc(OC)c(OC)c3)cc2c1
[1]
  Activity: -9.6%

## O=C(/C=C/c1ccccc1)c1cc2ccccc2s1
[1]
  Activity: 15.4%

## C[S+]([O-])CC(=O)c1cc2cc3c(cc2s1)OCO3 (stereo not drawn)
[1]
  Activity: 0.6%

## CCOC(=O)c1cc2cc(OC)c(OC)cc2s1
[1]
  Activity: 49.9%

## CCOC(=O)c1ccc2sc(C(=O)/C=C/c3ccc(OC)cc3)cc2c1
[1]
  Activity: 1.7%

## COC(=O)c1ccc2sc(C(C)=O)cc2c1
[1]
  Activity: 41.4%

## CCOC(=O)c1cc2cc(Cl)cc(Cl)c2o1
[1]
  Activity: -1.6%

## CS(=O)(=O)CC(=O)c1cc2cc3c(cc2s1)OCO3
[1]
  Activity: -9.3%

## CCOC(=O)c1cc2ccccc2o1
[1]
  Activity: 7.1%

## COc1cc2cc(C(=O)C[S+](C)[O-])sc2cc1OC (stereo not drawn)
[1]
  Activity: 13.5%

## CCOC(=O)c1cc2cc(C(=O)OC)ccc2s1
[1]
  Activity: 49.8%

## C[S+]([O-])CC(=O)c1cc2ccccc2s1 (stereo not drawn)
[2]
  Activity: 0.09 g/cm2
[3]
  Activity: Active
[4]
  Activity: Non-toxic
[5]
  Activity: Active
[6]
  Activity: Non-toxic
[7]
  Activity: 6.45%
[8]
  Activity: Non-toxic
[1]
  Activity: 19.7%
[10]
  Activity: Non-toxic
[25]
  Activity: Active
[11]
  Activity: Non-toxic
[12]
  Activity: inactive
[13]
  Activity: 0.05 g/cm2
[14]
  Activity: Non-toxic
[15]
  Activity: Active
[16]
  Activity: 5.85 µm
[17]
  Activity: Non-toxic
[18]
  LD50 at 408 h: > 700 mg/kg
[19]
  Activity: 0.072 g/cm2
[20]
  Activity: Active
[21]
  Activity: 5.95%
[22]
  Activity: Non-toxic
[23]
  Activity: 5.13%
[26]
  Activity: Active

Source: ChEMBL document CHEMBL1156262, “Substituted benzothiophene or benzofuran derivatives as a novel class of bone morphogenetic protein-2 up-regulators: synthesis, structure-activity relationships, and preventive bone loss efficacies in senescence accelerated mice (SAMP6) and ovariectomized rats” (J Med Chem, 2010)
